Experimental data taken from ChEMBL document CHEMBL2375228, “4-Bromo-2-(piperidin-1-yl)thiazol-5-yl-phenyl methanone (12b) inhibits Na+/K(+)-ATPase and Ras oncogene activity in cancer cells” (Eur J Med Chem, 2013).
pIC50: −log10 of the molar value.

What was measured:
MCF7 = assay: Cytotoxicity against human MCF7 cells after 72 hrs by MTT assay; type: functional, cell-based; conditions: MCF7, 72 h
Method in brief: (§1)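 Cells grown in RPMI with 10% heat-inactivated fetal calf serum and exposed to compound for 72 h. Overall growth read by MTT colorimetric assay; IC50 derived from it. Six replicates per condition.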

A549 = assay: Cytotoxicity against human A549 cells after 72 hrs by MTT assay; type: functional, cell-based; conditions: A549, 72 h; method in brief: as §1
[1] = Cytotoxicity against human U373 cells after 72 hrs by MTT assay; type: functional, cell-based, U-373MG ATCC; conditions: U373 MG; method in brief: as §1
PC-3 = assay: Cytotoxicity against human PC3 cells after 72 hrs by MTT assay; type: functional, cell-based; conditions: PC-3, 72 h; method in brief: as §1
SK-MEL-28 = assay: Cytotoxicity against human SK-MEL-28 cells after 72 hrs by MTT assay; type: functional, cell-based; conditions: SK-MEL-28, 72 h; method in brief: as §1
[2] = Cytotoxicity against human Hs683 cells after 72 hrs by MTT assay; type: functional, cell-based; conditions: Hs 683, 72 h; method in brief: as §1

## O=C(c1ccccc1)c1sc(N2CCCC2)nc1Cl
MCF7
  pIC50: 4.20
A549
  pIC50: 4.30
[1]
  pIC50: 4.09
PC-3
  pIC50: < 4.00
SK-MEL-28
  pIC50: 4.01
[2]
  pIC50: 4.36

## O=C(c1ccccc1)c1sc(N2CCOCC2)nc1Br
MCF7
  pIC50: 4.29
A549
  pIC50: 4.08
[1]
  pIC50: < 4.00
PC-3
  pIC50: < 4.00
SK-MEL-28
  pIC50: < 4.00
[2]
  pIC50: 4.03

## COC(=O)c1sc2nc(N3CCOCC3)sc2c1C
MCF7
  pIC50: 4.11
A549
  pIC50: 4.02
[1]
  pIC50: < 4.00
PC-3
  pIC50: < 4.00
SK-MEL-28
  pIC50: < 4.00
[2]
  pIC50: 4.04

## N#Cc1sc(N2CCCCC2)nc1Br
MCF7
  pIC50: 4.11
A549
  pIC50: 4.03
[1]
  pIC50: < 4.00
PC-3
  pIC50: < 4.00
SK-MEL-28
  pIC50: < 4.00
[2]
  pIC50: 4.08

## COC(=O)c1sc2nc(N3CCCCC3)sc2c1C
MCF7
  pIC50: 4.05
A549
  pIC50: < 4.00
[1]
  pIC50: < 4.00
PC-3
  pIC50: 4.03
SK-MEL-28
  pIC50: < 4.00
[2]
  pIC50: < 4.00

## CSc1nc(Cl)c(C(=O)c2ccccc2)s1
MCF7
  pIC50: 4.04
A549
  pIC50: < 4.00
[1]
  pIC50: < 4.00
PC-3
  pIC50: < 4.00
SK-MEL-28
  pIC50: < 4.00
[2]
  pIC50: < 4.00

## CSc1nc(Br)c(C(=O)c2ccccc2)s1
MCF7
  pIC50: 4.17
A549
  pIC50: 4.01
[1]
  pIC50: 4.05
PC-3
  pIC50: < 4.00
SK-MEL-28
  pIC50: < 4.00
[2]
  pIC50: < 4.00

## O=C(c1ccccc1)c1sc(N2CCOCC2)nc1Cl
MCF7
  pIC50: 4.15
A549
  pIC50: 4.11
[1]
  pIC50: 4.04
PC-3
  pIC50: < 4.00
SK-MEL-28
  pIC50: < 4.00
[2]
  pIC50: < 4.00
